“Also recorded” adds a separate entry of the source.
Tests used:
[1] = system: patients with type 2 diabetes mellitus; assay: Urine volume and micturition frequency; format: in vivo, human
Summary of the method: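 Urine volume and micturition frequency were recorded under controlled fluid intake, with oral once-daily dosing of test compound or placebo taken with 240 mL water. Dosing was a single dose on day 1, then days 3–9. Placebo was given within each dose group at a 3:1 active:placebo randomization.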

[2] = system: patients with type 2 diabetes mellitus; assay: Derived creatinine clearance; format: in vivo, human
Summary of the method: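 Derived creatinine clearance was calculated from urinary creatinine concentration and volume in timed urine fractions, together with plasma creatinine. It is expressed as […] and given as change from baseline. Dosing was oral, once daily with 240 mL water: a single dose on day 1, then daily on days 3–9.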

[3] = system: patients with type 2 diabetes mellitus; assay: Fasting plasma glucose; format: in vivo, human; settings: day 10, 1 day after the last dose
Summary of the method: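 Fasting plasma glucose was measured after a 10 h overnight fast. Dosing was oral, once daily with 240 mL water: a single dose on day 1, none on day 2, then daily on days 3–9. Patients were randomized 3:1 to test compound or placebo within each dose group (2.5, 10, 25, 100 mg; n = 12 per group). Descriptive statistics used the treated set (n = 48).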

[4] = system: patients with type 2 diabetes mellitus; assay: Weighted mean daily glucose; format: in vivo, human; settings: for Mean MDG, mean (least squares) change from baseline to day 8: baseline day −2
Summary of the method: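 Eight-point weighted mean daily glucose was calculated as the 24 h glucose AUEC0–24 divided by 24 h. It was measured under standardized meals without OGTT on day −2 (baseline) and day 8, after multiple once-daily oral doses. Change from baseline is given as least squares means. Analysis used the treated set.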

[5] = system: patients with type 2 diabetes mellitus; assay: Oral glucose tolerance test, glucose AUEC1-5; format: in vivo, human; settings: for Glucose AUEC1–5, change from baseline to day 9: baseline day −1
Summary of the method: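 For the OGTT, 75 g glucose solution was given after an overnight fast on days −1, 1 and 9, with the test compound or placebo given orally once daily. Glucose AUEC was calculated over 1–5 h after OGTT. Change is from baseline on day −1. Patients were randomized 3:1 to active or placebo per dose group. Analysis was descriptive.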

SGLT1 = settings: in vitro; cited from earlier work
healthy volunteers = settings: single oral doses; cited from earlier work

With `OC[C@H]1O[C@@H](c2ccc(Cl)c(Cc3ccc(O[C@H]4CCOC4)cc3)c2)[C@H](O)[C@@H](O)[C@@H]1O` [Empagliflozin] the “Mean (SD) micturition night frequency” value ([1]; 2.5 mg qd, Day 9, night 19:00–06:59) was 3.4 (1.3), the “Mean (SD) micturition day frequency” value ([1]; 10 mg qd, Day 1, day 07:00–18:59) was 8.3 (1.7) and the “Mean (SD) micturition night frequency” value ([1]; 10 mg qd, Day 1, night 19:00–06:59) was 3.8 (0.8). For the same molecule, the “Mean (SD) micturition day frequency” value ([1]; 10 mg qd, Day 8, day 07:00–18:59) was 6.8 (1.6), the “Mean (SD) micturition night frequency” value ([1]; 10 mg qd, Day 8, night 19:00–06:59) was 4.0 (1.7) and the “Mean (SD) micturition day frequency” value ([1]; 10 mg qd, Day 9, day 07:00–18:59) was 8.9 (1.7). The “Mean (SD) micturition night frequency” value ([1]; 10 mg qd, Day 9, night 19:00–06:59) was 3.7 (0.5), the “Mean (SD) micturition day frequency” value ([1]; 25 mg qd, Day 1, day 07:00–18:59) was 7.8 (2.6) and the “Mean (SD) micturition night frequency” value ([1]; 25 mg qd, Day 1, night 19:00–06:59) was 4.3 (1.0). The “Mean (SD) micturition day frequency” value ([1]; 25 mg qd, Day 8, day 07:00–18:59) was 7.0 (1.6), the “Mean (SD) micturition night frequency” value ([1]; 25 mg qd, Day 8, night 19:00–06:59) was 4.8 (1.6) and the “Mean (SD) micturition day frequency” value ([1]; 25 mg qd, Day 9, day 07:00–18:59) was 8.2 (2.0). For the same molecule, the “Mean (SD) micturition night frequency” value ([1]; 25 mg qd, Day 9, night 19:00–06:59) was 4.1 (1.4), the “Mean (SD) micturition day frequency” value ([1]; 100 mg qd, Day 1, day 07:00–18:59) was 7.9 (2.4) and the “Mean (SD) micturition night frequency” value ([1]; 100 mg qd, Day 1, night 19:00–06:59) was 3.6 (1.1). The “Mean (SD) micturition day frequency” value ([1]; 100 mg qd, Day 8, day 07:00–18:59) was 6.9 (1.5), the “Mean (SD) micturition night frequency” value ([1]; 100 mg qd, Day 8, night 19:00–06:59) was 4.7 (1.5) and the “Mean (SD) micturition day frequency” value ([1]; 100 mg qd, Day 9, day 07:00–18:59) was 8.4 (2.5). For the same molecule, the “Mean (SD) micturition night frequency” value ([1]; 100 mg qd, Day 9, night 19:00–06:59) was 3.7 (1.0), the “Change in micturition frequency compared with placebo” value ([1]; controlled fluid intake conditions) was “no changes in urine volume or micturition frequency; also recorded: no changes to micturition frequency” and the “Change from baseline in derived creatinine clearance, mean (SD)” value (“Change from baseline … (SD)” for short) ([2]; 2.5 mg qd, 16 h) was −57.0 (59.4) mL/min 1.73 m^2. For the same molecule, the “Change from baseline … (SD)” value ([2]; 2.5 mg qd, 166 h, n = 7) was 360 (620) mL/min 1.73 m^2, the “Change from baseline … (SD)” value ([2]; 2.5 mg qd, 184 h) was −20.3 (59.2) mL/min 1.73 m^2 and the “Change from baseline … (SD)” value ([2]; 10 mg qd, 16 h) was −28.7 (34.2) mL/min 1.73 m^2. For the same molecule, the “Change from baseline … (SD)” value ([2]; 10 mg qd, 166 h) was 12.8 (54.7) mL/min 1.73 m^2, the “Change from baseline … (SD)” value ([2]; 10 mg qd, 184 h) was −38.4 (36.4) mL/min 1.73 m^2 and the “Change from baseline … (SD)” value ([2]; 25 mg qd, 16 h) was −89.2 (43.2) mL/min 1.73 m^2. The “Change from baseline … (SD)” value ([2]; 25 mg qd, 166 h) was −40.3 (61.7) mL/min 1.73 m^2, the “Change from baseline … (SD)” value ([2]; 25 mg qd, 184 h) was −52.4 (45.5) mL/min 1.73 m^2 and the “Change from baseline … (SD)” value ([2]; 100 mg qd, 16 h) was −21.0 (59.3) mL/min 1.73 m^2. For the same molecule, the “Change from baseline … (SD)” value ([2]; 100 mg qd, 166 h) was −10.6 (58.0) mL/min 1.73 m^2, the “Change from baseline … (SD)” value ([2]; 100 mg qd, 184 h) was −14.4 (55.3) mL/min 1.73 m^2 and the “FPG lower than on day 1” value [3] was “at least 14%”. For the same molecule, the “Mean MDG (SD), Day 8” value ([4]; 2.5 mg qd, without OGTT) was 134 (42.7) mg/dL, the “Mean MDG change from baseline to day 8, difference to placebo” value (shortened to “Mean MDG change … difference to placebo”) ([4]; 2.5 mg qd, without OGTT) was −15.5, p < 0.05 mg/dL and the “Mean MDG, mean (least squares) change from baseline to day 8” value (from here on “Mean MDG, mean (least squares) change”) ([4]; 2.5 mg qd, without OGTT) was -29.0 mg/dL. The “Mean MDG (SD), Day 8” value ([4]; 10 mg qd, n = 8, without OGTT) was 124 (18.9) mg/dL, the “Mean MDG change … difference to placebo” value ([4]; 10 mg qd, without OGTT) was −23.5, p < 0.01 mg/dL and the “Mean MDG, mean (least squares) change” value ([4]; 10 mg qd, without OGTT) was -37.0 mg/dL. The “Mean MDG (SD), Day 8” value ([4]; 25 mg qd, without OGTT) was 133 (36.2) mg/dL, the “Mean MDG change … difference to placebo” value ([4]; 25 mg qd, without OGTT) was −15.0, p = 0.052 mg/dL and the “Mean MDG, mean (least squares) change” value ([4]; 25 mg qd, without OGTT) was -28.5 mg/dL. The “Mean MDG (SD), Day 8” value ([4]; 100 mg qd, without OGTT) was 154 (17.9) mg/dL, the “Mean MDG change … difference to placebo” value ([4]; 100 mg qd, without OGTT) was −10.6, p = 0.168 mg/dL and the “Mean MDG, mean (least squares) change” value ([4]; 100 mg qd, without OGTT) was -24.1 mg/dL. For the same molecule, the “Mean (SD) glucose AUEC1–5, Day 9” value ([5]; 2.5 mg qd, after OGTT) was 713 (216) mg h/dL, the “Glucose AUEC1–5, change from baseline to day 9” value (“Glucose AUEC1–5, change” below) ([5]; 2.5 mg qd, after OGTT) was 23.1% and the “Glucose AUEC1–5, change” value ([5]; 10 mg qd, after OGTT) was 27.5%. The “Mean (SD) glucose AUEC1–5, Day 9” value ([5]; 10 mg qd, n = 8, after OGTT) was 655 (144) mg h/dL, the “Mean (SD) glucose AUEC1–5, Day 9” value ([5]; 25 mg qd, after OGTT) was 679 (109) mg h/dL and the “Glucose AUEC1–5, change” value ([5]; 25 mg qd, after OGTT) was 23.0%. For the same molecule, the “Mean (SD) glucose AUEC1–5, Day 9” value ([5]; 100 mg qd, after OGTT) was 817 (126) mg h/dL, the “Glucose AUEC1–5, change” value ([5]; 100 mg qd, after OGTT) was 22.9% and the “Selectivity for SGLT2 over SGLT1” value (SGLT1) was > 2,500 fold. For the same molecule, the Tolerability (healthy volunteers) was “well tolerated”.
